Test results reported in ChEMBL document CHEMBL3259562, “4-Alkyloxyimino derivatives of uridine-5'-triphosphate: distal modification of potent agonists as a strategy for molecular probes of P2Y2, P2Y4, and P2Y6 receptors” (J Med Chem, 2014).
Calls of active or inactive are those of the source. The calls are words filed in the database; no cut-off is given here.

Assays:
P2Y purinoceptor 6 [1] = molecular target: T1, P2Y purinoceptor 6 (Homo sapiens, UniProt Q15077); assay: Agonist activity at human P2Y6 receptor expressed in human 1321N1 cells assessed as stimulation of [3H]inositol phosphate accumulation by liquid scintillation counting; assay type: functional, cell-based
In short: (§1)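 Stable 1321N1 lines made by retroviral expression of each human receptor (parent cells lack P2YRs), seeded at 20000 cells/well two days ahead. Labelled 16 h with 1.0 μCi [3H]myo-inositol in serum-free, inositol-free DMEM. Agonist given in 100 mM Hepes pH 7.3/HBSS with 50 mM LiCl for 30 min at 37 °C. Stopped with ice-cold 50 mM formic acid, then neutralised. Total inositol phosphates taken off Dowex AG1-X8 and counted by scintillation.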

P2Y purinoceptor 2 [2] = molecular target: T2, P2Y purinoceptor 2 (Homo sapiens, UniProt P41231); assay: Agonist activity at human P2Y2 receptor expressed in human 1321N1 cells assessed as stimulation of [3H]inositol phosphate accumulation by liquid scintillation counting; assay type: functional, cell-based; in short: as §1
P2Y purinoceptor 4 [3] = molecular target: T3, P2Y purinoceptor 4 (Homo sapiens, UniProt P51582); assay: Agonist activity at human P2Y4 receptor expressed in human 1321N1 cells assessed as stimulation of [3H]inositol phosphate accumulation by liquid scintillation counting; assay type: functional, cell-based; in short: as §1
P2Y purinoceptor 6 [4] = molecular target: T1, P2Y purinoceptor 6; assay: Binding affinity to human P2Y6 receptor expressed in human 1321N1 cells assessed as fluorescence intensity at 100 nM for 30 mins by flow cytometry (FCM) binding assay in presence of 10 uM P1-(uridine 5'-)-P4-(N4-methoxycytidine5'-)[…] selective dinucleotide agonist; assay type: cell-based
In short: (§2)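 P2Y6R-1321N1 cells grown in DMEM with 5% FBS, used at 80% confluence. Preincubated 30 min with 100 μM α,β-methylene-ADP plus 10 μM competing ligand, then 100 nM fluorescent ligand for 20–30 min. Cells washed three times in ice-cold DPBS, detached with 0.2% EDTA and analysed by flow cytometry (FL-4 channel, 10,000 events). MFI corrected for autofluorescence and expressed relative to ligand alone (100%); n = 4, mean ± SEM.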

P2Y purinoceptor 6 [5] = molecular target: T1, P2Y purinoceptor 6; assay: Binding affinity to human P2Y6 receptor expressed in human 1321N1 cells assessed as fluorescence intensity at 100 nM for 30 mins by flow cytometry (FCM) binding assay in presence of 10 uM suramin competitive antagonist; assay type: cell-based; in short: as §2
P2Y purinoceptor 6 [6] = molecular target: T1, P2Y purinoceptor 6; assay: Binding affinity to human P2Y6 receptor expressed in human 1321N1 cells assessed as fluorescence intensity at 1 uM for 30 mins by fluorescence microscopy in presence of 10 uM MRS2578 noncompetitive antagonist; assay type: cell-based
In short: (§3)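 P2Y6R-1321N1 cells on glass coverslips at 80% confluence, given fresh medium and, where stated, 10 μM noncompetitive antagonist MRS2578 for 30 min at 37 °C. Fluorescent ligand then added to 1 μM final for 30 min at 37 °C. Cells washed with ice-cold PBS, mounted and imaged by fluorescence microscopy.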

P2Y purinoceptor 6 [7] = molecular target: T1, P2Y purinoceptor 6; assay: Binding affinity to human P2Y6 receptor expressed in human 1321N1 cells assessed as fluorescence intensity at 1 uM for 30 mins by fluorescence microscopy; assay type: cell-based; in short: as §3
P2Y purinoceptor 6 [8] = molecular target: T1, P2Y purinoceptor 6; assay: Binding affinity to human P2Y6 receptor expressed in human 1321N1 cells assessed as fluorescence intensity at 100 nM for 30 mins by flow cytometry (FCM) binding assay in presence of 100 uM ecto-nucleotidase inhibitor alpha, beta-methylene-adenosine 5'-diphosphate; assay type: cell-based; in short: as §2
P2Y purinoceptor 6 [9] = molecular target: T1, P2Y purinoceptor 6; assay: Binding affinity to human P2Y6 receptor expressed in human 1321N1 cells assessed as fluorescence intensity at 100 nM for 30 mins by flow cytometry (FCM) binding assay in presence of 10 uM MRS2578 noncompetitive antagonist; assay type: cell-based; in short: as §2
P2Y purinoceptor 6 [10] = molecular target: T1, P2Y purinoceptor 6; assay: Binding affinity to human P2Y6 receptor expressed in human 1321N1 cells assessed as fluorescence intensity at 100 nM for 30 mins by flow cytometry (FCM) binding assay in presence of 10 uM MRS2179 P2Y1R-selective antagonist; assay type: cell-based; in short: as §2
P2Y purinoceptor 6 [11] = molecular target: T1, P2Y purinoceptor 6; assay: Agonist activity at human P2Y6 receptor expressed in human 1321N1 cells by functional assay; assay type: cell-based; in short: as §1
P2Y purinoceptor 2 [12] = molecular target: T2, P2Y purinoceptor 2; assay: Agonist activity at human P2Y2 receptor expressed in human 1321N1 cells by functional assay; assay type: cell-based; in short: as §1
P2Y purinoceptor 4 [13] = molecular target: T3, P2Y purinoceptor 4; assay: Agonist activity at human P2Y4 receptor expressed in human 1321N1 cells by functional assay; assay type: cell-based; in short: as §1

T1 sequence (Q15077 whole entry): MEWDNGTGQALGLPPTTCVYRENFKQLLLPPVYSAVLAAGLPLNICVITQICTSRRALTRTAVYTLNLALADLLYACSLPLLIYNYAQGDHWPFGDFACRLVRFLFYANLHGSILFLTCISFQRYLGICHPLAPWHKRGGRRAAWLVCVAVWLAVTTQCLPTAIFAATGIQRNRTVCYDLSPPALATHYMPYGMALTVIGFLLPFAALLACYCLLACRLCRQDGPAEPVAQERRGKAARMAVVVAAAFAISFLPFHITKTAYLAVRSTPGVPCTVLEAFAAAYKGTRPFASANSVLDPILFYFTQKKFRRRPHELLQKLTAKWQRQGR
T2 sequence (P41231 whole entry): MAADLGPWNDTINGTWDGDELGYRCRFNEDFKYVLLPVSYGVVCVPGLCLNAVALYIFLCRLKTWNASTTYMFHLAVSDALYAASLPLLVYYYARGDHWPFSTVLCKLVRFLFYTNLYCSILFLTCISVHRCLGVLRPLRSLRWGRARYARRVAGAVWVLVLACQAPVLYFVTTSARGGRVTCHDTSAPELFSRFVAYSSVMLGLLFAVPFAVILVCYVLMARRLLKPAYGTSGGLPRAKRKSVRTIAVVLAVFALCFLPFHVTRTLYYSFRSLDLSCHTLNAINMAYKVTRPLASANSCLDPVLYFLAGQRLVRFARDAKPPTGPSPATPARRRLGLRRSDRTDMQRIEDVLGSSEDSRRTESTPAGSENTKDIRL
T3 sequence (P51582 whole entry): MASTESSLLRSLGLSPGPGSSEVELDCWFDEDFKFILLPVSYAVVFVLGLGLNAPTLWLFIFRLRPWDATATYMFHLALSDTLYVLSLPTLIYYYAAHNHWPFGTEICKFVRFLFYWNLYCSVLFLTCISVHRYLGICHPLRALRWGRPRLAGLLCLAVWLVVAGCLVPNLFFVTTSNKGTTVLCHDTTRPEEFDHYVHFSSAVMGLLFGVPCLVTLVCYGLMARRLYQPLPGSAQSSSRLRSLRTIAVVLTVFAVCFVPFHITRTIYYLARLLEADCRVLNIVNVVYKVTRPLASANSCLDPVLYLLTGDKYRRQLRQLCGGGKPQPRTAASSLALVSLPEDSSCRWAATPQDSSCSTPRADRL

Structure (SMILES) | EC50 (P2Y purinoceptor 6 [1]) [µM] | EC50 (P2Y purinoceptor 2 [2]) [µM] | EC50 (P2Y purinoceptor 4 [3]) [µM] | further results
C#CCCCO/N=c1/ccn([C@@H]2O[C@H](COP(=O)(O)OP(=O)(O)OP(=O)(O)O)[C@@H](O)[C@H]2O)c(=O)[nH]1 | 3 | 0.168 | 0.41 | 
O=c1[nH]/c(=N\OCCCc2cccc(F)c2)ccn1[C@@H]1O[C@H](COP(=O)(O)OP(=O)(O)OP(=O)(O)O)[C@@H](O)[C@H]1O | 0.539 | 0.19 | 0.1 | 
N=c1ccc2c(-c3ccc(C(=O)NCCCCCCn4cc(CCNC(=O)COc5ccc(CCCO/N=c6/ccn([C@@H]7O[C@H](COP(=O)(O)OP(=O)(O)OP(=O)(O)O)[C@@H](O)[C@H]7O)c(=O)[nH]6)cc5)nn4)cc3C(=O)O)c3ccc(N)c(S(=O)(=O)O)c3oc-2c1S(=O)(=O)O | 0.334 | 0.577 | 0.2 | 
O=c1[nH]/c(=N\OCCOc2ccccc2)ccn1[C@@H]1O[C@H](COP(=O)(O)OP(=O)(O)OP(=O)(O)O)[C@@H](O)[C@H]1O | 1.78 | 3.4 | 0.43 | 
O=C(CCCCCNC(=O)COc1ccc(/C=C/c2ccc3n2[B-](F)(F)[N+]2=C(c4cccs4)C=CC2=C3)cc1)NCCCn1cc(CCNC(=O)COc2ccc(CCCO/N=c3/ccn([C@@H]4O[C@H](COP(=O)(O)OP(=O)(O)OP(=O)(O)O)[C@@H](O)[C@H]4O)c(=O)[nH]3)cc2)nn1 | 0.023 | 0.066 | 0.07 | Activity (P2Y purinoceptor 6 [4]): inactive; Activity (P2Y purinoceptor 6 [5]): inactive; Activity (P2Y purinoceptor 6 [6]): Active; Activity (P2Y purinoceptor 6 [7]): Active; Activity (P2Y purinoceptor 6 [8]): Active; Activity (P2Y purinoceptor 6 [9]): inactive; Activity (P2Y purinoceptor 6 [10]): Active
COc1ccc(CCCO/N=c2/ccn([C@@H]3O[C@H](COP(=O)(O)OP(=O)(O)OP(=O)(O)O)[C@@H](O)[C@H]3O)c(=O)[nH]2)cc1 | 0.277 | 0.047 | 0.023 | 
O=c1[nH]/c(=N\OCCCc2ccc(I)cc2)ccn1[C@@H]1O[C@H](COP(=O)(O)OP(=O)(O)OP(=O)(O)O)[C@@H](O)[C@H]1O | 0.09 | 0.187 | 0.091 | 
O=c1[nH]/c(=N\OCCCc2ccncc2)ccn1[C@@H]1O[C@H](COP(=O)(O)OP(=O)(O)OP(=O)(O)O)[C@@H](O)[C@H]1O | 4.28 | 0.285 | 0.25 | 
C#CCCNC(=O)COc1ccc(CCCO/N=c2/ccn([C@@H]3O[C@H](COP(=O)(O)OP(=O)(O)OP(=O)(O)O)[C@@H](O)[C@H]3O)c(=O)[nH]2)cc1 | 0.183 | 0.109 | 0.04 | 
O=c1[nH]/c(=N\OCCCc2ccc(F)cc2)ccn1[C@@H]1O[C@H](COP(=O)(O)OP(=O)(O)OP(=O)(O)O)[C@@H](O)[C@H]1O | 1.21 | 0.547 | 0.105 | 
O=c1[nH]/c(=N\OCCCc2cccc(I)c2)ccn1[C@@H]1O[C@H](COP(=O)(O)OP(=O)(O)OP(=O)(O)O)[C@@H](O)[C@H]1O | 0.299 | 0.325 | 0.114 | 
O=c1[nH]/c(=N\OCCCc2cccnc2)ccn1[C@@H]1O[C@H](COP(=O)(O)OP(=O)(O)OP(=O)(O)O)[C@@H](O)[C@H]1O | 2.95 | 0.327 | 0.3 | 
O=c1[nH]/c(=N\OCCCc2ccc3ccccc3c2)ccn1[C@@H]1O[C@H](COP(=O)(O)OP(=O)(O)OP(=O)(O)O)[C@@H](O)[C@H]1O | 0.09 | 0.139 | 0.128 | 
O=c1[nH]/c(=N\OCCCc2ccc(Br)cc2)ccn1[C@@H]1O[C@H](COP(=O)(O)OP(=O)(O)OP(=O)(O)O)[C@@H](O)[C@H]1O | 0.225 | 0.35 | 0.141 | 
O=c1[nH]/c(=N\OCCCc2ccccc2)ccn1[C@@H]1O[C@H](COP(=O)(O)OP(=O)(O)OP(=O)(O)OP(=O)(O)OC[C@H]2O[C@@H](n3cc/c(=N/OCCCc4ccccc4)[nH]c3=O)[C@H](O)[C@@H]2O)[C@@H](O)[C@H]1O |  |  |  | EC50 (P2Y purinoceptor 6 [11]): > 10 µM; EC50 (P2Y purinoceptor 2 [12]): > 10 µM; EC50 (P2Y purinoceptor 4 [13]): 1.33 µM
O=c1[nH]/c(=N\OCCCc2ccsc2)ccn1[C@@H]1O[C@H](COP(=O)(O)OP(=O)(O)OP(=O)(O)O)[C@@H](O)[C@H]1O | 0.164 | 0.103 | 0.02 | 
O=c1ccn([C@@H]2O[C@H](COP(=O)(O)OP(=O)(O)OP(=O)(O)OP(=O)(O)OC[C@H]3O[C@@H](n4cc/c(=N/OCCCc5ccccc5)[nH]c4=O)[C@H](O)[C@@H]3O)[C@@H](O)[C@H]2O)c(=O)[nH]1 |  |  |  | EC50 (P2Y purinoceptor 6 [11]): 0.332 µM; EC50 (P2Y purinoceptor 2 [12]): 0.389 µM; EC50 (P2Y purinoceptor 4 [13]): 0.093 µM
O=c1[nH]/c(=N\OCCCc2ccc([N+](=O)[O-])cc2)ccn1[C@@H]1O[C@H](COP(=O)(O)OP(=O)(O)OP(=O)(O)O)[C@@H](O)[C@H]1O | 1.33 | 0.458 | 0.084 | 
O=C(O)CCCO/N=c1/ccn([C@@H]2O[C@H](COP(=O)(O)OP(=O)(O)OP(=O)(O)O)[C@@H](O)[C@H]2O)c(=O)[nH]1 | 0.697 | 0.299 | 0.47 | 
O=c1[nH]/c(=N\OCCCc2cccc([N+](=O)[O-])c2)ccn1[C@@H]1O[C@H](COP(=O)(O)OP(=O)(O)OP(=O)(O)O)[C@@H](O)[C@H]1O | 9.7 | 0.457 | 0.095 | 
N#CC(CCO/N=c1/ccn([C@@H]2O[C@H](COP(=O)(O)OP(=O)(O)OP(=O)(O)O)[C@@H](O)[C@H]2O)c(=O)[nH]1)(c1ccccc1)c1ccccc1 | 0.177 | 0.934 | 0.047 | 
O=c1[nH]/c(=N\OCCCCc2ccccc2)ccn1[C@@H]1O[C@H](COP(=O)(O)OP(=O)(O)OP(=O)(O)O)[C@@H](O)[C@H]1O | 0.251 | 0.214 | 0.054 | 
